The values below come from PMC9706633 (Poultry Science, 2022).

“Also recorded” adds a separate entry of the source.

Assay [1] relates to cCCK1R. The assay can be described thus: Western blot of ERK1/2 phosphorylation, CHO cells expressing cCCK1R. The class given is cell-based, chicken. The conditions noted are these: 10 nM, 10 min, normalized by β-actin, N = 4. An outline of the steps:
(§1)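 CHO cells transfected with 1000 ng chicken CCK1R or CCK2R expression plasmid, grown in 24-well plates at 37 °C. At 24 h post-transfection, cells were exposed to test peptide (10 nM, 10 min), lysed, and immunoblotted with phospho-ERK1/2 (Thr202/Tyr204) and phospho-CREB (Ser133) rabbit mAbs. Densitometric bands normalized to β-actin, expressed as fold of untreated control; mean ± SEM, N = 4; t-test or ANOVA/Dunnett.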
A general note: A western blot detects proteins with antibodies after separation by electrophoresis.

Assay [2] concerns CHO cells transfected with the empty pcDNA3.1(+) vector. The assay can be described thus: pGL3-CRE-luciferase negative control, CHO cells with empty pcDNA3.1. It is filed as cell-based, Chinese hamster. The conditions noted are these: 6 h. The method in brief: (§2)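 CHO cells (DMEM, 10% FBS, penicillin/streptomycin, 37°C, 5% CO2) seeded a day ahead and co-transfected (jetPRIME) with 250 ng empty pcDNA3.1 plus 750 ng reporter: CRE (cAMP/PKA), NFAT-RE (calcium) or SRE (MAPK/ERK). After 24 h, cells were replated in 96-well plates and grown 24 h. They were then exposed to test peptide at 10−12–10−6 M in DMEM for 6 h, lysed, and read for luciferase.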

Assay [3] has as its system CCK2R. The conditions noted are these: mammals, ref Noble and Roques, 2002, Miller and Gao, 2008, cited from earlier work; for binding affinities of CCK-8S and CCK-8NS to CCK2R compared: in words.
In assay [4] the test system is cCCK1R. Kind of assay: pGL3-NFAT-RE-luciferase reporter assay. It is filed as cell-based, chicken. The conditions noted are these: read-out: EC50, calcium mobilization, CHO cells expressing cCCK1R, peptide 10^−12 M - 10^−6 M, 6 h, triplicates (N = 3). The method in brief:
(§3)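 CHO cells were grown in DMEM with 10% FBS at 37°C and 5% CO2. They were transiently co-transfected with 250 ng of chicken receptor plasmid (empty pcDNA3.1 as control) and 750 ng of reporter construct using jetPRIME. After 24 h, cells were reseeded and grown a further 24 h. Test peptide was then applied in DMEM, and lysate luciferase was measured. Data are mean ± SEM.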
A general note: A reporter such as luciferase makes a cellular process visible.

The subject of assay [5] is cCCK1R. The assay can be described thus: Western blot of CREB phosphorylation, CHO cells expressing cCCK1R. It is filed as cell-based, chicken. The conditions noted are these: 10 nM, 10 min, normalized by β-actin, N = 4. The method in brief:
as §1

Assay [6] deals with CHO cells transfected with the empty pcDNA3.1(+) vector. Kind of assay: pGL4-SRE-luciferase negative control, CHO cells with empty pcDNA3.1. As to conditions: 6 h. It is filed as cell-based, Chinese hamster. The method in brief:
as §2

Assay [7] has as its system cCCK2R. The assay can be described thus: pGL3-NFAT-RE-luciferase reporter assay. The class given is cell-based, chicken. As to conditions: read-out: EC50, calcium mobilization, CHO cells expressing cCCK2R, peptide 10^−12 M - 10^−6 M, 6 h, triplicates (N = 3). The method in brief: as §3
For assay [8], the system named is cCCK2R. Kind of assay: Western blot of CREB phosphorylation, CHO cells expressing cCCK2R. The class given is cell-based, chicken. The conditions noted are these: 10 nM, 10 min, normalized by β-actin, N = 4. The method in brief: as §1
The subject of assay [9] is cCCK2R. The assay can be described thus: pGL4-SRE-luciferase reporter assay. As to conditions: read-out: EC50, MAPK/ERK signaling pathway, CHO cells expressing cCCK2R, peptide 10^−12 M - 10^−6 M, 6 h, triplicates (N = 3). It is filed as cell-based, chicken. An outline of the steps: as §3
Assay [10] deals with cCCK2R. Kind of assay: pGL3-CRE-luciferase reporter assay. It is filed as cell-based, chicken. The conditions noted are these: read-out: EC50, cAMP/PKA signaling pathway, CHO cells expressing cCCK2R, peptide 10^−12 M - 10^−6 M, 6 h, triplicates (N = 3).
Assay [11] has as its system CHO cells transfected with the empty pcDNA3.1(+) vector. Kind of assay: pGL3-NFAT-RE-luciferase negative control, CHO cells with empty pcDNA3.1. The class given is cell-based, Chinese hamster. The conditions noted are these: 6 h. An outline of the steps:
as §2

The subject of assay [12] is cCCK2R. The assay can be described thus: Overall activation of cCCK2R. Also on record: species or system chicken. As to conditions: 3 cell-based luciferase reporter systems and western blots; CHO cells; in words.
For assay [13], the system named is cCCK1R. Kind of assay: Overall activation of cCCK1R. Details: species or system chicken. As to conditions: 3 cell-based luciferase reporter systems and western blots; CHO cells; in words.
The subject of assay [14] is cCCK1R. Kind of assay: pGL4-SRE-luciferase reporter assay. As to conditions: read-out: EC50, MAPK/ERK signaling pathway, CHO cells expressing cCCK1R, peptide 10^−12 M - 10^−6 M, 6 h, triplicates (N = 3). The class given is cell-based, chicken. An outline of the steps: as §3
Assay [15] relates to cCCK1R. The assay can be described thus: pGL3-CRE-luciferase reporter assay. The class given is cell-based, chicken. The conditions noted are these: read-out: EC50, cAMP/PKA signaling pathway, CHO cells expressing cCCK1R, peptide 10^−12 M - 10^−6 M, 6 h, triplicates (N = 3). An outline of the steps: as §3
The subject of assay [16] is cCCK2R. The assay can be described thus: Western blot of ERK1/2 phosphorylation, CHO cells expressing cCCK2R. The conditions noted are these: 10 nM, 10 min, normalized by β-actin, N = 4. The class given is cell-based, chicken. An outline of the steps:
as §1

With “DYMGWMDF [cCCK-8S, (Tyr (SO3H)^27) Cholecystokinin fragment 26-33 amide]”, the “ERK1/2 phosphorylation (pERK1/2)” value in [1] and in assay [16] was “strongly enhance ERK1/2 phosphorylation” in each case. The “effect on pGL3-CRE-luciferase activity in empty-vector CHO cells” value in [2] (N = 3) was “no effect”; in assay [2] (N = 3, listed as CCK-8S) it was “no response”. Moreover, the “binding affinities of CCK-8S and CCK-8NS to CCK2R compared” value in assay [3] is recorded as “similar”. In addition, the EC50 turned out to be 5.41 ± 1.15 nM in [4]; 1.93 ± 0.7 nM in [7]; 1.16 ± 0.61 nM in assay [9]; 29.6 ± 7.68 nM in [10]; 0.32 ± 0.26 nM in assay [14]; 5.76 ± 1.55 nM in assay [15]. For the same substance, the “CREB phosphorylation (pCREB)” value in [5] and in assay [8] was “potently enhance CREB phosphorylation” each time. The “effect on pGL4-SRE-luciferase activity in empty-vector CHO cells” value in assay [6] (N = 3) is listed as “no effect”; in [6] (N = 3, listed as CCK-8S), “no response”. Besides, the “effect on pGL3-NFAT-RE-luciferase activity in empty-vector CHO cells” value was “no effect” in [11] (N = 3) and “no response” in assay [11] (N = 3, listed as CCK-8S). For the same substance, the “activation of cCCK2R, overall” value in [12] was “can potently activate cCCK2R”. The “activation of cCCK1R, overall” value in [13] is listed as “potently activated; also recorded: can potently activate cCCK1R; also recorded: activated preferentially”.

Turning to “CCK-8NS: non-sulfated octapeptide of CCK”, in assay [3], the “binding affinities of CCK-8S and CCK-8NS to CCK2R compared” value is given as “similar”; the “binding affinity to CCK2R, fold higher than CCK-4” value was 10 fold.
